Experimental data: ChEMBL document CHEMBL4376883, “Discovery and Optimization of Small Molecules Targeting the Protein-Protein Interaction of Heat Shock Protein 90 (Hsp90) and Cell Division Cycle 37 as Orally Active Inhibitors for the Treatment of Colorectal Cancer” (J Med Chem, 2020)

Tests used:
[1] = molecular target: Heat shock protein HSP 90-beta/Hsp90 co-chaperone Cdc37 (Homo sapiens) (UniProt P08238+Q16543); assay: Inhibition of His-tagged HSP90/GST-tagged Cdc37 (unknown origin) protein-protein interaction at 100 uM measured after 1 hr by HTRF assay relative to control; format: protein-complex assay
Summary of the method: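 His-Hsp90 and GST-Cdc37 were premixed at a final 80 nM in PBS with 200 mM KF, pH 7.4. Compound was added and the mix incubated 1 h at 37 °C, then read by HTRF. Inhibition rate was taken at 100 μM compound.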

[2] = molecular target: T1, Heat shock protein HSP90 (Homo sapiens, UniProt P07900+P08238); assay: Binding affinity to recombinant […] HSP90 N-terminal domain (9 to 236 residues) (unknown origin) expressed in Escherichia coli BL21 (DE3) assessed as change in melting temperature by SYPRO dye based thermal shift assay
Summary of the method: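 Hsp90 N-terminal domain (10 µM) mixed with compound at 200, 100, 50 or 10 µM in 1× PBS, pH 8.0, with 6× SYPRO Orange. Heated from room temperature to 99 °C at 1 °C/min; fluorescence read at 492 nm excitation and 610 nm emission.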

[3] = molecular target: T1, Heat shock protein HSP90; assay: Inhibition of recombinant full-length HSP90 ATPase activity N-terminal domain (9 to 236 residues) (unknown origin) expressed in Escherichia coli BL21 (DE3) measured after 1 hr by ADP hunter plus assay
[4] = Distribution coefficient, log D of the compound at pH 7.4 by potentiometric titration method; format: physicochemical; conditions: octanol/water
Summary of the method: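 log D at pH 7.4 measured by potentiometric titration on a Gemini Profiler.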

[5] = Permeability of the compound at pH 7.4 by PAMPA; format: ADME; conditions: read-out: permeability
Summary of the method: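 Permeability coefficient (Pe) was measured at pH 7.4 by double-sink PAMPA.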

[6] = test system: HCT-116; assay: Antiproliferative activity against human HCT116 cells measured after 72 hrs by CCK8 assay; format: functional, cell-based; conditions: HCT-116, 72 h
Summary of the method: (§1)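 Cells grown in RPMI 1640 with 10% FBS at 37 °C, 5% CO2; STR-authenticated and mycoplasma-checked. Seeded at 3000-5000 cells/well and left 24 h. Serial compound dilutions added for 72 h, with matched DMSO as control. Viability read by CCK8 kit using the standard protocol. IC50 values derived from at least three parallel experiments.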

[7] = molecular target: T1, Heat shock protein HSP90; assay: Binding affinity to recombinant […] HSP90 N-terminal domain (9 to 236 residues) (unknown origin) expressed in Escherichia coli BL21 (DE3) by isothermal calorimetric method
Summary of the method: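 ITC: 50 µM Hsp90 in the cell and 300 µM compound in the syringe, both in 20 mM Tris-HCl, 150 mM NaCl, pH 7.4. Nineteen injections at 180 s intervals with stirring at 1000 rpm.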

[8] = test system: A549; assay: Antiproliferative activity against human A549 cells measured after 72 hrs by CCK8 assay; format: functional, cell-based; conditions: A549, 72 h; summary of the method: as §1
[9] = molecular target: T1, Heat shock protein HSP90; assay: Binding affinity to recombinant […] biotinylated-HSP90 N-terminal domain (9 to 236 residues) (unknown origin) expressed in Escherichia coli BL21 (DE3) by biolayer interferometry
Summary of the method: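 Biotinylated Hsp90 (100 µg/mL) loaded onto streptavidin sensors prewetted 10 min in PBS with 0.05% BSA and 0.01% Tween 20. Analyte binding measured at 28 °C. Double reference subtraction applied; data fitted to a 1:1 model with K_D = K_off/K_on.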

[10] = test system: L02; assay: Cytotoxicity against human L02 cells measured after 72 hrs by CCK8 assay; format: functional, cell-based; conditions: L02, 72 h; summary of the method: as §1
[11] = Stability of the compound in human plasma assessed as parent compound remaining at 1 uM measured immediately by LC-MS/MS analysis; format: ADME, cell-free; conditions: read-out: Stability
Summary of the method: (§2)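 Compound diluted from 10 mM DMSO stock to 1 μM in mouse or human plasma and held at 37 °C in a water bath. Reactions were stopped with acetonitrile at 0, 10, 30, 60 and 90 min. Parent compound was quantified by LC-MS/MS as % remaining.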

[12] = Stability of the compound in human plasma assessed as parent compound remaining at 1 uM measured after 10 mins by LC-MS/MS analysis; format: ADME, cell-free; conditions: read-out: Stability; summary of the method: as §2
[13] = Stability of the compound in mouse plasma assessed as parent compound remaining at 1 uM measured immediately by LC-MS/MS analysis; format: ADME, cell-free; conditions: read-out: Stability; summary of the method: as §2
[14] = Clearance in human liver microsomes at 10 uM preincubated for 5 mins followed by NADPH addition by LC-MS/MS analysis; format: ADME, Microsome; conditions: read-out: CLH
Summary of the method: (§3)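 Compound at 10 µM preincubated 5 min at 37 °C with human or mouse liver microsomes (0.5 mg/mL) in 100 mM phosphate, pH 7.4. Reaction started with 1 mM NADPH, stopped with cold acetonitrile, centrifuged and analysed by LC-MS/MS.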

[15] = Stability of the compound in human plasma assessed as parent compound remaining at 1 uM measured after 90 mins by LC-MS/MS analysis; format: ADME, cell-free; conditions: read-out: Stability; summary of the method: as §2
[16] = Stability of the compound in mouse plasma assessed as parent compound remaining at 1 uM measured after 60 mins by LC-MS/MS analysis; format: ADME, cell-free; conditions: read-out: Stability; summary of the method: as §2
[17] = Clearance in mouse liver microsomes at 10 uM preincubated for 5 mins followed by NADPH addition by LC-MS/MS analysis; format: ADME, Microsome; conditions: read-out: CLH; summary of the method: as §3
[18] = Half life in human liver microsomes at 10 uM preincubated for 5 mins followed by NADPH addition by LC-MS/MS analysis; format: ADME, Microsome; summary of the method: as §3
[19] = Half life in mouse liver microsomes at 10 uM preincubated for 5 mins followed by NADPH addition by LC-MS/MS analysis; format: ADME, Microsome; summary of the method: as §3
[20] = Stability of the compound in mouse plasma assessed as parent compound remaining at 1 uM measured after 30 mins by LC-MS/MS analysis; format: ADME, cell-free; conditions: read-out: Stability; summary of the method: as §2
[21] = Stability of the compound in human plasma assessed as parent compound remaining at 1 uM measured after 30 mins by LC-MS/MS analysis; format: ADME, cell-free; conditions: read-out: Stability; summary of the method: as §2
[22] = Stability of the compound in mouse plasma assessed as parent compound remaining at 1 uM measured after 90 mins by LC-MS/MS analysis; format: ADME, cell-free; conditions: read-out: Stability; summary of the method: as §2
[23] = Stability of the compound in human plasma assessed as parent compound remaining at 1 uM measured after 60 mins by LC-MS/MS analysis; format: ADME, cell-free; conditions: read-out: Stability; summary of the method: as §2
[24] = Stability of the compound in mouse plasma assessed as parent compound remaining at 1 uM measured after 10 mins by LC-MS/MS analysis; format: ADME, cell-free; conditions: read-out: Stability; summary of the method: as §2

## Cc1cc(C)c(S(=O)(=O)N(Cc2ccc(C(=O)O)cc2)c2ccc(Nc3ccnc(N4CCCC4)n3)cc2)c(C)c1
[1]
  inhibition: 52.8%

## Cc1cc(C)c(S(=O)(=O)Nc2ccc(Nc3ccnc(N4CCCC4)n3)cc2)c(C)c1
[1]
  inhibition: 66%

## Cc1cc(C)c(S(=O)(=O)N(CC(=O)O)c2ccc(Nc3ccnc(N4CCCCC4)n3)cc2)c(C)c1
[1]
  inhibition: 86.2%

## COC(=O)CN(c1ccc(Nc2ccnc(NC3CC3)n2)cc1)S(=O)(=O)c1c(C)cc(C)cc1C
[1]
  inhibition: < 50%

## CNc1nccc(Nc2ccc(N(CC(=O)O)S(=O)(=O)c3c(C)cc(C)cc3C)cc2)n1
[1]
  inhibition: < 50%

## COc1ccc(S(=O)(=O)Nc2ccc(Nc3ccnc(N4CCCC4)n3)cc2)cc1
[1]
  inhibition: < 20%

## CC(C)(C)c1ccc(S(=O)(=O)Nc2ccc(Nc3ccnc(N4CCCC4)n3)cc2)cc1
[1]
  inhibition: < 20%

## COC(=O)CN(c1ccc(Nc2ccnc(N3CCCC3)n2)cc1)S(=O)(=O)c1c(C)cc(C)cc1C
[1]
  inhibition: 65.4%

## Cc1cc(C)c(S(=O)(=O)N(CC#N)c2ccc(Nc3ccnc(N4CCNCC4)n3)cc2)c(C)c1
[2]
  ΔTm: 1.1 °C
[3]
  IC50: > 100 µM
[4]
  logD: 2.01
[1]
  inhibition: 64.3%
[5]
  Papp: 61.5 ×10⁻⁶ cm/s

## CCC(CC)Nc1nccc(Nc2ccc(N(CC(=O)OC)S(=O)(=O)c3c(C)cc(C)cc3C)cc2)n1
[1]
  inhibition: < 50%

## COC(=O)CN(c1ccc(Nc2ccnc(N3CCNCC3)n2)cc1)S(=O)(=O)c1c(C)cc(C)cc1C
[6]
  IC50: 6.25 µM
[2]
  ΔTm: 3.53 °C
[3]
  IC50: > 100 µM
[7]
  Kd: 1.73 µM
[4]
  logD: 2.63
[1]
  inhibition: 95.5%
[5]
  Papp: 101 ×10⁻⁶ cm/s
[8]
  IC50: 43.3 µM
[9]
  Kd: 1.97 µM
[10]
  IC50: > 50 µM

## COc1ccc(CN(c2ccc(Nc3ccnc(N4CCCC4)n3)cc2)S(=O)(=O)c2c(C)cc(C)cc2C)cc1
[1]
  inhibition: < 50%

## CCN(CC)c1nccc(Nc2ccc(N(CC(=O)O)S(=O)(=O)c3c(C)cc(C)cc3C)cc2)n1
[1]
  inhibition: 79.6%

## CCN(CC)c1nccc(Nc2ccc(N(CC(=O)OC)S(=O)(=O)c3c(C)cc(C)cc3C)cc2)n1
[1]
  inhibition: < 50%

## Cc1cc(C)c(S(=O)(=O)N(CC(=O)O)c2ccc(Nc3ccnc(N4CCCC4)n3)cc2)c(C)c1
[11]
  remaining at 0 min, 1 µM: 100%
[12]
  remaining at 10 min, 1 µM: 101%
[13]
  remaining at 0 min, 1 µM: 100%
[6]
  IC50: 10.2 µM
[14]
  microsomal CLint at 10 µM: 32.6 µL/min/mg
[3]
  IC50: > 100 µM
[7]
  Kd: 7.81 µM
[4]
  logD: 1.67
[5]
  Papp: 70.4 ×10⁻⁶ cm/s
[15]
  remaining at 1.5 h, 1 µM: 62%
[16]
  remaining at 1 h, 1 µM: 71%
[17]
  microsomal CLint at 10 µM: 59 µL/min/mg
[18]
  half-life at 10 µM: 30.4 min
[19]
  half-life at 10 µM: 16.8 min
[20]
  remaining at 0.5 h, 1 µM: 86%
[8]
  IC50: 55.7 µM
[21]
  remaining at 0.5 h, 1 µM: 92%
[9]
  Kd: 7.41 µM
[10]
  IC50: > 50 µM
[22]
  remaining at 1.5 h, 1 µM: 59%
[23]
  remaining at 1 h, 1 µM: 76%
[24]
  remaining at 10 min, 1 µM: 100%

## COC(=O)CN(c1ccc(Nc2ccnc(N3CCN(C)CC3)n2)cc1)S(=O)(=O)c1c(C)cc(C)cc1C
[1]
  inhibition: 70.1%

## COc1cc(S(=O)(=O)Nc2ccc(Nc3ccnc(N4CCCC4)n3)cc2)c(C)cc1C
[4]
  logD: 4.82
[1]
  inhibition: 56.3%
[5]
  Papp: 65.9 ×10⁻⁶ cm/s
[9]
  Kd: 21.1 µM
